# According to ChEMBL document CHEMBL2401665, “Design, synthesis and biological studies of novel tubulin inhibitors” (Bioorg Med Chem Lett, 2013):
# Key:
# [1] = system: MDA-MB-231; assay: Cytotoxicity against hormone-independent human MDA-MB-231 cells assessed as growth inhibition by MTS assay; assay type: functional, cell-based
# Procedure, shortened: (§1)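 Cells seeded at 2,500 per well and exposed to a range of compound concentrations. Read-out is the MTS assay […]. IC50 is the mean of 3 independent experiments, each run in triplicate.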
# [2] = target: Tubulin (Sus scrofa, UniProt P02554+P02550); assay: Inhibition of porcine brain tubulin polymerization
# [3] = system: PC-3; assay: Cytotoxicity against hormone-independent human PC3 cells assessed as growth inhibition by MTS assay; assay type: functional, cell-based; procedure, shortened: as §1
Structure (SMILES),IC50 [1] [nM],IC50 [2],IC50 [3] [nM]
COc1ccc2c(c1)NC(=O)/C2=C/c1cc(OC)c(OC)c(OC)c1,0.88,,
COc1ccc2c(c1)C(=O)C(=O)N2Cc1cc(OC)c(OC)c(OC)c1,935,ND(Insoluble),318
COc1ccc2c(c1)n(C)c(=O)n2Cc1cc(OC)c(OC)c(OC)c1,3030,> 40000 nM,555
COc1ccc2c(c1)[nH]c(=O)n2Cc1cc(OC)c(OC)c(OC)c1,52.8,16400 nM,44.2
COc1ccc2c(c1)oc(=O)n2C(=O)c1cc(OC)c(OC)c(OC)c1,> 20000,,> 20000
COc1ccc2c(c1)oc(=O)n2Cc1cc(OC)c(OC)c(OC)c1,4520,> 40000 nM,4490
COc1ccc2c(c1)CC(=O)N2Cc1cc(OC)c(OC)c(OC)c1,193,31200 nM,165
COc1ccc2c(c1)[nH]c(=O)n2C(=O)c1cc(OC)c(OC)c(OC)c1,108,19140 nM,126
